Test results reported in ChEMBL document CHEMBL4049423, “Discovery of Novel 1,4-Diacylpiperazines as Selective and Cell-Active eIF4A3 Inhibitors” (J Med Chem, 2017).

Legend:
[1] = target: T1, Eukaryotic initiation factor 4A-III (Homo sapiens, UniProt P38919); experiment: Inhibition of eIF4A3 (unknown origin) expressed in HEK293T cells assessed as NMD suppression at 3 uM after 6 hrs by luciferase reporter gene assay relative to control; assay type: cell-based
Outline: (§1)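 HEK293T cells were co-transfected (Lipofectamine LTX) with the pGL4.12 SV40-Luc2CP-BGG NMD reporter and a pRL-TK renilla control. After 24 h of transfection, cells were treated with compound for 6 h. Firefly/renilla luciferase ratio was measured by dual-luciferase assay and normalized to DMSO-treated cells, n = 2.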

[2] = target: T1, Eukaryotic initiation factor 4A-III; experiment: Inhibition of eIF4A3 (unknown origin) expressed in HEK293T cells assessed as NMD suppression at 10 uM after 6 hrs by luciferase reporter gene assay relative to control; assay type: cell-based; outline: as §1
[3] = target: T1, Eukaryotic initiation factor 4A-III; experiment: Binding affinity to full-length human recombinant His6-tagged eIF4A3 expressed in Escherichia coli BL21(DE3) by surface plasmon resonance assay
Outline: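 eIF4A3 immobilized on CM7 chip by amine coupling (5000–10 000 RU) in HBS-P+ with 1 mM DTT. Binding run at 25 °C in 20 mM Tris-HCl pH 8.0, 150 mM NaCl, 0.2 mM TCEP, 0.02% P20, 1−2% DMSO. Compound injected at 6−12 concentrations for 60−120 s at 50 μL/min, dissociation followed 120−1200 s. Sensorgrams double-referenced, globally fitted to 1:1 model.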

[4] = target: T1, Eukaryotic initiation factor 4A-III; experiment: Inhibition of MLN51-induced full-length human recombinant His6-tagged eIF4A3 RNA dependent ATPase activity expressed in Escherichia coli BL21(DE3) using single stranded poly(U) RNA as substrate after 30 mins by ADP-Glo luminescence assay
Outline: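 ADP-Glo luminescence read-out with 150 nM eIF4A3 plus an equimolar amount of MLN51. Substrates were 35 μM ATP and 1.5 μg/mL poly(U), both at Km. Buffer: 20 mM Tris-HCl pH 7.5, 2.5 mM MgCl2, 100 mM KCl, 1 mM DTT, 0.01% Tween20. Enzyme was added last to start the reaction, then incubated 30 min at room temperature. No-enzyme wells were taken as 100% inhibition and the complete reaction as 0%.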

[5] = target: T2, ATP-dependent RNA helicase DHX29 (Homo sapiens, UniProt Q7Z478); experiment: Inhibition of human recombinant full-length FLAG-His-tagged DHX29 RNA dependent ATPase activity expressed in baculovirus infected Sf9 insect cells using single stranded poly(U) RNA as substrate after 30 mins by ADP-Glo luminescence assay
T2 sequence (Q7Z478 whole entry): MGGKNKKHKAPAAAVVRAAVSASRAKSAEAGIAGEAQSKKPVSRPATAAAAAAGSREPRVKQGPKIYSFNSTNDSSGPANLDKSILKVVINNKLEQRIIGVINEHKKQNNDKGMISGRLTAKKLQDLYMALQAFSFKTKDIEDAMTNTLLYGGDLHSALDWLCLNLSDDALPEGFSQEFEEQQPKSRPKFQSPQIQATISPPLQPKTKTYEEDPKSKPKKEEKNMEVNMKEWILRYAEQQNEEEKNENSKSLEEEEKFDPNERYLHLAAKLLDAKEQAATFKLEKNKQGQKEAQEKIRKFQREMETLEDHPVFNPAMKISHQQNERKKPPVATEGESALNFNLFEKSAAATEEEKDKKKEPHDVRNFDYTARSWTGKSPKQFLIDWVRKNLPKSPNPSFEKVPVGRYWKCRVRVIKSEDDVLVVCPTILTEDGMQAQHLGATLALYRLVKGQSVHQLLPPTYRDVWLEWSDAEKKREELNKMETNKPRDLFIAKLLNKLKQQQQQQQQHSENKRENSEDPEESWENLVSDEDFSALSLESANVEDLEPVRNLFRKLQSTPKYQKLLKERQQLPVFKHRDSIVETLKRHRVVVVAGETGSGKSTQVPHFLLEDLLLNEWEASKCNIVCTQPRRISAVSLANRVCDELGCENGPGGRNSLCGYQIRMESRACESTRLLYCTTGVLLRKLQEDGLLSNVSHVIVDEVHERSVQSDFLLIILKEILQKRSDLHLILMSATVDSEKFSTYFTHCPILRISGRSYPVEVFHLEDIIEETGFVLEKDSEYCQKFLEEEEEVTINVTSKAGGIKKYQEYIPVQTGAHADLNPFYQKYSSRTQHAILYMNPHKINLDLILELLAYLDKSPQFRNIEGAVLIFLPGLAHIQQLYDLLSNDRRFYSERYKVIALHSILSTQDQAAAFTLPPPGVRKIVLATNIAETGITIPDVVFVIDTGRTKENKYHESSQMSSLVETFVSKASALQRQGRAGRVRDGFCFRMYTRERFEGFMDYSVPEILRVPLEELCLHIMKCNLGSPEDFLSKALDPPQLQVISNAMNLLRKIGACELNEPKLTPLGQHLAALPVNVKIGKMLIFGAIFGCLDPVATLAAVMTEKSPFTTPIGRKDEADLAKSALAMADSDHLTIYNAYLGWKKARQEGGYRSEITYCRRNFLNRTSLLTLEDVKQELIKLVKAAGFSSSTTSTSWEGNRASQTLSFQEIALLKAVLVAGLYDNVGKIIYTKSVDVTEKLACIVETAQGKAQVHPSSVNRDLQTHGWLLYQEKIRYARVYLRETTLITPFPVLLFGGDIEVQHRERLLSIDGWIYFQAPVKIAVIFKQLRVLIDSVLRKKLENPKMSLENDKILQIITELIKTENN
Outline: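 DHX29 was Ni-NTA and Superdex 200 purified and used at 6.4 nM. Substrates were 30 μM ATP and 1.8 μg/mL poly(U), both at Km. Run in pH 7.5 Tris/MgCl2/KCl/DTT/Tween20 buffer, started with enzyme, 30 min at room temperature. ADP detected by ADP-Glo luminescence, with no-enzyme wells as 100% inhibition.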

[6] = target: Eukaryotic initiation factor 4A-II (Homo sapiens, UniProt Q14240); experiment: Inhibition of eIF4G-induced human recombinant His6-tagged eIF4A2 RNA dependent ATPase activity using single stranded poly(U) RNA as substrate after 40 mins by ADP-Glo luminescence assay
Outline: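 eIF4A2 was a purchased His-tagged human protein, used at 100 nM with equimolar eIF4B and eIF4G. Substrates were 20 μM ATP and 3.0 μg/mL poly(U), both at Km. The reaction was started with enzyme in Tris-HCl pH 7.5/MgCl2/KCl/DTT/Tween20 buffer and run 40 min at room temperature. ADP-Glo read-out, with the no-enzyme control set as 100% inhibition.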

[7] = target: T1, Eukaryotic initiation factor 4A-III; experiment: Binding affinity to full-length human recombinant His6-tagged eIF4A3 expressed in Escherichia coli BL21(DE3) assessed as association rate constant by surface plasmon resonance assay
Outline: (§2)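 eIF4A3 amine-coupled to a CM7 sensor chip (5000–10 000 RU) in HBS-P+ with 1 mM DTT. Binding was run at 25 °C in 20 mM Tris-HCl pH 8.0, 150 mM NaCl, 0.2 mM TCEP, 0.02% P20 and 1–2% DMSO. Compound series of 6–12 concentrations were injected for 60–120 s at 50 μL/min, with dissociation followed for 120–1200 s. Sensorgrams were double-referenced and globally fitted to a 1:1 model.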

[8] = target: T1, Eukaryotic initiation factor 4A-III; experiment: Binding affinity to full-length human recombinant His6-tagged eIF4A3 expressed in Escherichia coli BL21(DE3) assessed as dissociation half life by surface plasmon resonance assay; outline: as §2
[9] = target: T1, Eukaryotic initiation factor 4A-III; experiment: Binding affinity to full-length human recombinant His6-tagged eIF4A3 expressed in Escherichia coli BL21(DE3) assessed as dissociation rate constant by surface plasmon resonance assay; outline: as §2
[10] = target: U5 small nuclear ribonucleoprotein 200 kDa helicase (Homo sapiens, UniProt O75643); experiment: Inhibition of human recombinant full-length His-tagged BRR2 RNA dependent ATPase activity expressed in baculovirus infected Sf9 insect cells using single stranded poly(U) RNA as substrate after 30 mins by ADP-Glo luminescence assay
Outline: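 BRR2 was Ni-NTA and gel-filtration purified and used at 6.25 nM. Substrates were 20 μM ATP and 2.5 μg/mL poly(U), both at Km. Buffer: 20 mM Tris-HCl pH 7.5, 2.5 mM MgCl2, 100 mM KCl, 1 mM DTT, 0.01% Tween20. Started with enzyme and incubated 30 min at room temperature, with ADP-Glo luminescence read-out.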

[11] = target: Eukaryotic initiation factor 4A-I (Homo sapiens, UniProt P60842); experiment: Inhibition of eIF4G-induced full-length human recombinant His6-tagged eIF4A1 RNA dependent ATPase activity expressed in Escherichia coli BL21(DE3) using single stranded poly(U) RNA as substrate after 40 mins by ADP-Glo luminescence assay
Outline: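 100 nM eIF4A1 with equimolar eIF4B and eIF4G, 35 μM ATP and 1.5 μg/mL poly(U), both at Km. Buffer: Tris-HCl pH 7.5, MgCl2, KCl, DTT, Tween20. The reaction was started with enzyme and run 40 min at room temperature, with ADP read by ADP-Glo luminescence. No-enzyme wells were set as 100% inhibition.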

T1 sequence (P38919 whole entry): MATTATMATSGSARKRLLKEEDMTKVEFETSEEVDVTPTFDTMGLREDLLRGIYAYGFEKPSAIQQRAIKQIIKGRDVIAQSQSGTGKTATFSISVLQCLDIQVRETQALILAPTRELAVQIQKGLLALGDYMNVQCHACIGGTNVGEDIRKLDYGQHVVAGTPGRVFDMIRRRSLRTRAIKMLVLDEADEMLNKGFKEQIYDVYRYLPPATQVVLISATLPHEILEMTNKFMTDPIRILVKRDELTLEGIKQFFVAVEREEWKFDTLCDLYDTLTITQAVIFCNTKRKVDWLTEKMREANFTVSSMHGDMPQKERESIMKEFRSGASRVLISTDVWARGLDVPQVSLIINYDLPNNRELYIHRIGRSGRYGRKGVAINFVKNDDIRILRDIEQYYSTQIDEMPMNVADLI
Chain of U5 small nuclear ribonucleoprotein 200 kDa helicase (O75643 whole entry): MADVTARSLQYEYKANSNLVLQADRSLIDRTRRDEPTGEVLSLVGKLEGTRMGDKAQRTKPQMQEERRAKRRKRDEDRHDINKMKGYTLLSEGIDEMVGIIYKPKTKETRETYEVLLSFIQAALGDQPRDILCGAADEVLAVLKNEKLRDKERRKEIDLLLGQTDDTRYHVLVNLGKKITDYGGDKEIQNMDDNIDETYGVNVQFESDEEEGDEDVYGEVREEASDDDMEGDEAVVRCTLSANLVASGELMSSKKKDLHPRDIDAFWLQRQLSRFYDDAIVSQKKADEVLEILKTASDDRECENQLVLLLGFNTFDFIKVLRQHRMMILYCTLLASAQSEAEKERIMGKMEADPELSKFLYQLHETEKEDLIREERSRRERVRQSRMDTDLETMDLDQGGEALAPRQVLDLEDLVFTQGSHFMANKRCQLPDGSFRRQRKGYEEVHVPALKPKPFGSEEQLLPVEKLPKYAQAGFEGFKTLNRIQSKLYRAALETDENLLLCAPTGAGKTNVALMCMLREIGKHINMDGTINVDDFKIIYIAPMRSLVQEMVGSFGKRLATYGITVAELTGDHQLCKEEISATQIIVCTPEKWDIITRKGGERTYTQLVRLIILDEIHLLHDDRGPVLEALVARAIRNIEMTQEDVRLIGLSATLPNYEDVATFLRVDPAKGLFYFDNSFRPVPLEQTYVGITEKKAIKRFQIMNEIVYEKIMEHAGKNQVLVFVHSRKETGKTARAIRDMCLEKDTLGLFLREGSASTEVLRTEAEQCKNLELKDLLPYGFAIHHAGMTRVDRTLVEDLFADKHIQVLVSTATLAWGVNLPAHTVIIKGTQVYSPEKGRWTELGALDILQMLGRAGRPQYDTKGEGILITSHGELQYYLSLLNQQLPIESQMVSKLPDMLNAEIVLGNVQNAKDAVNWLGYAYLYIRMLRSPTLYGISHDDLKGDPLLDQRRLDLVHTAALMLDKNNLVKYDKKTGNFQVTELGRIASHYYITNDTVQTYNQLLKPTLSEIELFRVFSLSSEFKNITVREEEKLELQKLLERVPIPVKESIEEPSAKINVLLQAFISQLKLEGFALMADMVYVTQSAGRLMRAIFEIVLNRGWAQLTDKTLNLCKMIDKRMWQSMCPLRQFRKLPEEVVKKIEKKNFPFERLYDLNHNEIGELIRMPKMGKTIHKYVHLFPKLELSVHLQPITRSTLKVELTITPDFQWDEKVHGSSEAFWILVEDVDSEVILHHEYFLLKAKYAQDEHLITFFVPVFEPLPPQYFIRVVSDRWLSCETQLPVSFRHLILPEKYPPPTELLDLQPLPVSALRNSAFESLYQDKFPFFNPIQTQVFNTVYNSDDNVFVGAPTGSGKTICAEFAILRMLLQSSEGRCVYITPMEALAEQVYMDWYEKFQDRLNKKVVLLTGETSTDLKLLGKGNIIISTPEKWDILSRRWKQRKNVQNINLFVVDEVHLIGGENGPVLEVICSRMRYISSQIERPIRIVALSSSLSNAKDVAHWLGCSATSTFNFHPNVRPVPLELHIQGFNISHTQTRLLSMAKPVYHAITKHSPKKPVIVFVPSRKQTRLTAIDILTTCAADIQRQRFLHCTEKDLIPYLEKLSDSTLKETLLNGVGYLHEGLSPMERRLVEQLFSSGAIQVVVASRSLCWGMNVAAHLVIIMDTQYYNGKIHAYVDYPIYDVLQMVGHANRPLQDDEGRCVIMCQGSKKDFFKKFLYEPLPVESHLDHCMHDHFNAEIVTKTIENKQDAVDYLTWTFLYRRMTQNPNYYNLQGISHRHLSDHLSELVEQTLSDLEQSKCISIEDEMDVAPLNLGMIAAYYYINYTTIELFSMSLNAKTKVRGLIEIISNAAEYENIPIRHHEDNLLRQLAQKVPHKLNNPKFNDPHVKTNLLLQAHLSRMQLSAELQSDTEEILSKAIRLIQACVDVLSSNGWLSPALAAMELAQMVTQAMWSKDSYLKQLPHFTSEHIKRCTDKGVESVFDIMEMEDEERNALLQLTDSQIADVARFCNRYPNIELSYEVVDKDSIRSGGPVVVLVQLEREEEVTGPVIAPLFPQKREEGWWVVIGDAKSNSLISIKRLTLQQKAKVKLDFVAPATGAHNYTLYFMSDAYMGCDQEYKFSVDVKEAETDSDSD
Chain of Eukaryotic initiation factor 4A-I (P60842 whole entry): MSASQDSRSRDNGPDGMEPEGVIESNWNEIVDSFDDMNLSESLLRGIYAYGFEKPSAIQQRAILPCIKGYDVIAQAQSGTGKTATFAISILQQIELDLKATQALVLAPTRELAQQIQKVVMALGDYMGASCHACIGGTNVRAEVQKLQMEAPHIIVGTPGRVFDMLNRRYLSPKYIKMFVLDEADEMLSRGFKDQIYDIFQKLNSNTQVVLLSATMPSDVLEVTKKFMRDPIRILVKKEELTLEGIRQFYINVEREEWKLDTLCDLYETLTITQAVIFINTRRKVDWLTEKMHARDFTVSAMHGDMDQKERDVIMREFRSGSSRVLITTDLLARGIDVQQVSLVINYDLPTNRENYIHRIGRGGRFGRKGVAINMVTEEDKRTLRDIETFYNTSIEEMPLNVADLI
Chain of Eukaryotic initiation factor 4A-II (Q14240 whole entry): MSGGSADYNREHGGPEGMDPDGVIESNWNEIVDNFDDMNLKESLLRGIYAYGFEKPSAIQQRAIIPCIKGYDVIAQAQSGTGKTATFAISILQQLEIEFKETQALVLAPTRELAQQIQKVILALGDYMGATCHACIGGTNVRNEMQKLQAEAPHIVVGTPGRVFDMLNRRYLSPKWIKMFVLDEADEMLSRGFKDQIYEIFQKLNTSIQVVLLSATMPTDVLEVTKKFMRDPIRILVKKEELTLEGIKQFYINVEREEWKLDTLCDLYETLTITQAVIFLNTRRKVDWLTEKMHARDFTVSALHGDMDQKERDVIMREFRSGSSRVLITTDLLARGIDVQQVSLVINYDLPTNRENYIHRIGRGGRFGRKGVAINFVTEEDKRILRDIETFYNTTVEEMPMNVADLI

fold change (FC) [1]: 2.72
fold change (FC) [2]: 3.69
Kd [3]: 0.043 µM
IC50 [4]: 0.26 µM
IC50 [5]: > 100 µM
IC50 [6]: > 100 µM
K [7]: 1.6 ×10⁴ /M/s
T1/2 [8]: 16.8 min
K [9]: 6.9 ×10⁻⁴ /s
IC50 [10]: > 100 µM
IC50 [11]: > 100 µM
SMILES: Cc1c(C(=O)N2CCN(C(=O)c3ccc(Br)cc3)[C@@H](c3ccc(Cl)cc3)C2)cnn1-c1cccc(C#N)c1
